The values that follow come from ChEMBL document CHEMBL3525987, “Assessment of exposure of metabolites in preclinical species and humans at steady state from the single-dose radiolabeled absorption, distribution, metabolism, and excretion studies: a case study” (Drug Metab Dispos, 2012).

Data set [1] deals with Rattus norvegicus. Kind of data set: AUC (0 to 24 hrs) in male Sprague-Dawley rat at 10 mg/kg, po administered as single dose via gavage. It counts as ADME, organism-based, Plasma. Set-up: time < 24 hr, dose 10 mg/kg, dosed compound name [14C]lixivaptan, route oral. As to conditions: in vivo. In outline:
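Sprague-Dawley rats (9/gender) were fasted 18 h and gavaged once with [14C]lixivaptan at 10 mg/kg (10 ml/kg), about 29.8 µCi/mg, suspended in deionized water with pluronic F68. Plasma came by cardiac puncture under isoflurane at 1, 8 and 24 h (3/gender/time) and was extracted twice with 2 volumes of acetonitrile. C18 radio-HPLC with a flow scintillation detector gave percent of plasma radioactivity per peak.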

Data set [2] concerns Homo sapiens. The data set can be described thus: Half life as total radioactivity in human plasma at 100 mg, po administered as single dose by LC-MS/MS analysis. It counts as ADME, organism-based. Details: dosed compound name [14C]lixivaptan. Conditions: in vivo. In outline: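 Single oral 100 mg [14C]drug to healthy male volunteers; plasma at 0.25-144 h. Parent by validated LC-MS/MS, total radioactivity by LSC as ng-equiv/ml; Tmax from observed data; t1/2 = 0.693/kel from log-linear terminal regression.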

The test system of data set [3] is Rattus norvegicus. Kind of data set: Total Drug recovery in female Sprague-Dawley rat at 10 mg/kg, po administered as single dose via gavage measured after 168 hrs by liquid scintillation counting. It counts as ADME, organism-based. Details: dose 10 mg/kg, dosed compound name [14C]lixivaptan, route oral. As to conditions: in vivo. The gist of the method: (§1)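 Intact SD rats (3/gender) dosed by gavage with [14C]drug 10 mg/kg (10 ml/kg, pluronic F68/water), housed in metabolism cages; urine and feces at 0-8, 8-24 h, then every 24 h to 7 days. Urine counted by LSC; feces homogenized 20% w/w in water, combusted, trapped CO2 counted; cage wash/debris included; % of dose.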

Data set [4] is described as follows: Drug recovery in feces of human at […], po administered as single dose measured after 168 hrs by liquid scintillation counting. Conditions: in vivo. Set-up: dosed compound name [14C]lixivaptan, route oral. It counts as ADME, organism-based. The gist of the method: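 Healthy male volunteers given single oral 100 mg (200 µCi) [14C]drug capsules after ≥10 h fast. Urine at 0-4, 4-8, 8-12, 12-24 h then 24-h intervals; feces as passed, to 168 h. Urine LSC; feces homogenized in water, combusted, LSC; % of dose.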

The subject of data set [5] is Homo sapiens. The data set can be described thus: AUC in human at 100 mg, po qd for 7 days. It counts as ADME, organism-based, Plasma. Details: dosed compound name [14C]lixivaptan. As to conditions: in vivo, 168 h.
Data set [6] concerns Rattus norvegicus. The data set can be described thus: Drug level in male Sprague-Dawley rat plasma at 10 mg/kg, po administered as single dose via gavage measured after 1 hr by liquid scintillation counting. Set-up: dose 10 mg/kg, dosed compound name [14C]lixivaptan, route oral. Conditions: in vivo. It counts as ADME, organism-based. In outline: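 Single oral gavage of [14C]drug (10 mg/kg, 10 ml/kg) as suspension in deionized water with pluronic F68, ~29.8 µCi/mg; SD rats fasted 18 h, fed 4 h post-dose. Blood by cardiac puncture under isoflurane, 3 rats/time/gender, into K2EDTA at 1, 8, 24 h; plasma extracted twice with 2 vol acetonitrile, radio-HPLC on C18 with flow radioactivity detection, expressed as % plasma radioactivity.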

The test system of data set [7] is Canis familiaris. The data set can be described thus: Drug recovery in cage wash/debris of male beagle dog at 10 mg/kg, po administered as single dose via gavage measured after 168 hrs by liquid scintillation counting. It counts as ADME, organism-based, Canis lupus familiaris. Conditions: in vivo. Details: dose 10 mg/kg, dosed compound name [14C]lixivaptan, route oral. The gist of the method: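 Four male beagles got 10 mg/kg (2 ml/kg) [14C]drug suspension (5.0 mg/ml, pluronic F68/water, 1.04 µCi/mg) by gavage. Urine and feces collected over dry ice at 0-8, 8-24 h, then every 24 h to 7 days; urine by LSC, fecal homogenates combusted then LSC; cage wash/debris included; % of dose.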

Data set [8] can be described thus: Drug recovery in urine of female Sprague-Dawley rat at 10 mg/kg, po administered as single dose via gavage measured after 168 hrs by liquid scintillation counting. It counts as ADME, organism-based. Set-up: dose 10 mg/kg, dosed compound name [14C]lixivaptan, route oral. As to conditions: in vivo. The gist of the method: as §1
Data set [9] has as its system Homo sapiens. Kind of data set: Drug level in human plasma at 100 mg, po administered as single dose measured after 4 hrs by liquid scintillation counting. It counts as ADME, organism-based. Set-up: dosed compound name [14C]lixivaptan. As to conditions: in vivo. In outline: (§2)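 Healthy male volunteers fasted ≥10 h, given single oral 100 mg (200 µCi) [14C]drug as two 50-mg capsules with 250 ml water. Plasma (from ~50 ml blood) at 0.5, 2, 4, 8, 12, 24, 36 h, profiled per subject. Acetonitrile extraction, C18 radio-HPLC with 0.2% formic acid acetonitrile/water gradient, on-line radioactivity detection as % plasma radioactivity; ng-equiv/ml from % × total radioactivity.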

Data set [10] relates to Rattus norvegicus. The data set can be described thus: Cmax as total radioactivity in female Sprague-Dawley rat plasma at 10 mg/kg, po administered as single dose. It counts as ADME, organism-based. Set-up: dose 10 mg/kg, dosed compound name [14C]lixivaptan, route oral. Conditions: in vivo. The gist of the method:
(§3)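 Jugular-cannulated Sprague-Dawley rats (5/gender) were fasted 18 h and gavaged once with 10 mg/kg [14C]lixivaptan suspended in water/pluronic F68. K2EDTA blood was taken at 0.25–168 h, with donor blood replaced from 1 h on. Total radioactivity was read by LSC (ng-equiv/ml) and parent by validated LC-MS/MS. Noncompartmental Cmax, log-linear kel and trapezoidal AUC followed.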

For data set [11], the system named is Homo sapiens. The data set can be described thus: AUC(0 to t) as total radioactivity in human plasma at 100 mg, po administered as single dose by LC-MS/MS analysis. It counts as ADME, organism-based. Set-up: dosed compound name [14C]lixivaptan. As to conditions: in vivo. In outline: (§4)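 Fasted healthy males took one oral 100 mg (200 µCi) [14C]lixivaptan dose. Plasma was drawn from predose to 144 h. Total radioactivity was measured by LSC and converted to ng-equiv/ml via the dose specific activity; lixivaptan by validated LC-MS/MS. Noncompartmental analysis: Cmax observed; kel by log-linear regression; AUC0-t by linear trapezoid; extrapolation as Cest/kel.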

For data set [12], the system named is Canis familiaris. The data set can be described thus: AUC(0 to infinity) as total radioactivity in male beagle dog plasma at 10 mg/kg, po administered as single dose by LC-MS/MS analysis. It counts as ADME, organism-based, Canis lupus familiaris. Set-up: time infinity, dose 10 mg/kg, dosed compound name [14C]lixivaptan, route oral. As to conditions: in vivo. In outline: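 Four male beagles were fasted 18 h and gavaged once with 10 mg/kg (2 ml/kg) [14C]lixivaptan as a 5.0 mg/ml water/pluronic F68 suspension. Jugular K2EDTA blood was sampled from 0.25 to 168 h. Plasma total radioactivity was counted by LSC as ng-equiv/ml and lixivaptan by validated LC-MS/MS. Noncompartmental Cmax, t1/2 and trapezoidal AUC were derived.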

Data set [13] relates to Canis familiaris. Kind of data set: Drug level in beagle dog plasma at 10 mg/kg, po administered as single dose measured after 2 hrs by liquid scintillation counting. Conditions: in vivo. It counts as ADME, organism-based, Canis lupus familiaris. Details: dose 10 mg/kg, dosed compound name [14C]lixivaptan, route oral. In outline:
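Four male beagles fasted 18 h were gavaged once with [14C]lixivaptan at 10 mg/kg (2 ml/kg). The 5.0 mg/ml suspension was in deionized water with pluronic F68 (1.04 µCi/mg). Jugular K2EDTA plasma was taken at 2, 8 and 24 h and extracted twice with 2 volumes of acetonitrile. Profiling used C18 radio-HPLC (ammonium formate/acetonitrile gradient) with on-line flow scintillation detection. Each peak is reported as percent of plasma radioactivity.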

Data set [14] deals with Homo sapiens. The data set can be described thus: Total drug recovery in human at […], po administered as single dose measured after 168 hrs by liquid scintillation counting. It counts as ADME, organism-based. Details: dosed compound name [14C]lixivaptan, route oral. As to conditions: in vivo. In outline: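 Healthy male volunteers given a single 100 mg (200 μCi) oral dose as 2×50-mg capsules with 250 ml water, fasted ≥10 h before and 4 h after dosing. Urine collected at 0-4, 4-8, 8-12, 12-24 h, then every 24 h to 168 h; feces collected as passed to 168 h. Feces homogenized (20% w/w) and combusted; radioactivity measured by LSC.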

Data set [15] deals with Homo sapiens. Kind of data set: AUC(0 to infinity) as total radioactivity in human plasma at 100 mg, po administered as single dose by LC-MS/MS analysis. Conditions: in vivo. It counts as ADME, organism-based. Details: dose 100 mg, route oral, dosed compound name [14C]lixivaptan, time infinity. In outline: as §4
Data set [16] has as its system Homo sapiens. Kind of data set: Drug level in human plasma at 100 mg, po administered as single dose measured after 0.5 hrs by liquid scintillation counting. It counts as ADME, organism-based. Details: dosed compound name [14C]lixivaptan. As to conditions: in vivo. In outline: as §2
Data set [17] deals with Rattus norvegicus. Kind of data set: Cmax as total radioactivity in male Sprague-Dawley rat plasma at 10 mg/kg, po administered as single dose via gavage by LC-MS/MS analysis. It counts as ADME, organism-based. Details: dose 10 mg/kg, dosed compound name [14C]lixivaptan, route oral. Conditions: in vivo. The gist of the method:
as §3

The structures appear in SMILES notation.

Regarding `Cc1ccc(F)cc1[14C](=O)Nc1ccc(C(=O)N2Cc3cccn3Cc3ccccc32)c(Cl)c1`, the AUC was 632 ng.Eq.hr/ml in the data set on Rattus norvegicus [1], 1860 ng.Eq.hr/ml in the data set with Homo sapiens [5], 94900 ng.Eq.hr/ml in the data set with Canis familiaris [12] and 26200 ng.Eq.hr/ml in the data set on Homo sapiens [15]. For the same compound, the t1/2 in the data set with Homo sapiens [2] turned out to be 25.5 h. Further, the Radiolabel recovery is on record as 103% in the data set with Rattus norvegicus [3]; 63.7% in data set [4]; 4.9% in the data set with Canis familiaris [7]; 7.6% in data set [8]; 84.2% with Homo sapiens [14]. The Compound recovery was 4.1% in the data set with Rattus norvegicus [6], 8% in the data set with Homo sapiens [9], 21.2% in the data set on Canis familiaris [13] and 43.5% with Homo sapiens [16]. The Cmax is 1960 ngequiv/ml in the data set on Rattus norvegicus [10] and 2820 ngequiv/ml in the data set on Rattus norvegicus [17]. Further, in the data set on Homo sapiens [11], the AUCt worked out at 24700 ng.Eq.hr/ml.
